# From PubChem BioAssay
# A selection: hits, their analogues and other compounds. The true share with any hit is near 4%.
# hiPSC survival = enhancers of single-cell hiPSC survival, primary screen, ATPlite luminescence; 100% = ROCK inhibitor wells, 0% = DMSO; survival enhancement, % at 20 µM; 0.044% of 360,000 active; in the data active = survival enhancement above about 18%;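 note: cells exposed to compounds for 16 hours before the ATP read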
# FAS-TE inh = FAS thioesterase domain inhibitors, primary screen, biochemical, fluorescence intensity, uHTS; 0.67% of 360,000 active; inhibition, % at 15 µM; Fatty acid synthase (Homo sapiens), P49327; recombinant FAS-TE, OMFH fluorogenic substrate, fluorescence endpoint;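 active = compounds whose normalised, plate-corrected inhibition of enzyme fluorescence in the single-dose primary screen is 50% or more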
# Arr AP2 block = inhibitors of beta-arrestin/AP2 binding, primary screen, biochemical, GPCR trafficking, flow cytometry; FITC-arrestin peptide / GST-AP2 beads; AP2 beta2 appendage carries R879A mutation; AID 504490, 2011; inhibition, % at 10 µM; beta-arrestin 1 C-terminal peptide binding to AP2 beta2-adaptin appendage (human); 0.31% of 340,000 active;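 active = inhibition above a set limit, near 3 SD of compounds lacking own fluorescence, cut at about 54% in these data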
#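 System: GST-AP2 R879A bound to glutathione beads, E. coli-expressed. Also added: 50 nM FITC-arrestin peptide. Schedule: compound with beads 12 min RT, then probe 1 h RT. Signal: bead flow cytometry, FITC channel. Read-out basis: percent response.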
# GRIN3A LBD mod = binders of NR3A ligand-binding domain, primary screen, biophysical, differential scanning fluorimetry, uHTS; Glutamate receptor ionotropic, NMDA 3A (GRIN3A) ligand-binding domain; NR3A LBD differential scanning fluorimetry, Tm shift; 0% = protein alone, 100% = glycine-bound protein; Tm shift relative to glycine control, % at 25 µM; 2.5% of 340,000 active; AID 1259313, 2017;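 active = melting temperature shift of at least 10% of the positive control shift, at one fixed dose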
# SENP1 FRET inh = human SENP1 catalytic domain inhibitors, primary screen, biochemical, FRET, uHTS | Sentrin-specific protease 1 (Homo sapiens), Q9P0U3 | inhibition, % at 10 µM | recombinant SENP1 catalytic domain, CyPet-SUMO1-YPet FRET cleavage | 0.21% of 360,000 active;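 active = inhibition at least 30% at 10 µM, raw YFP signal under a set limit, fluorescence ratio 0.5 to 1.5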
#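 Test system: hSENP1 catalytic domain, recombinant; Amount: 20 pM final SENP1 enzyme; Medium: Tris pH 8 buffer plus EDTA, NaCl, BME, BSA, NP40, catalase; Schedule: 50 min enzyme reaction, room temperature, light-protected; Technique: FRET fluorescence in CFP and YFP emission channels; Controls: no-enzyme wells low, DMSO-plus-enzyme wells high control.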
# Cardio protect = cardioprotection against H2O2-induced cell death, primary screen, uHTS, H9c2 cells, ATPLite luminescence; H9c2 cardiomyocytes, H2O2 injury protection, 2 h; protection from H2O2 cell death, % at 20 µM; 0.63% of 360,000 active;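 active = compounds giving at least 50% protection of heart cells from peroxide-induced death in the single-dose screen, raw or plate-pattern-corrected value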
# A number is an active result; i = inactive; nt = no result given; ! = not active in a repeat.
SMILES,hiPSC survival,FAS-TE inh,Arr AP2 block,GRIN3A LBD mod,SENP1 FRET inh,Cardio protect
COc1ccc(-n2ncc3c(NCC(C)C)ncnc32)cc1,i,i,i,17,i,i
CCOC(=O)c1nn(-c2ccccc2C)c2nc(Nc3ccccc3)cc(=O)n12,i,i,i,13,i,i
CC(=O)Nc1ccc(CN(C)c2c(C)nc3ccc(C(=O)N(C)Cc4ccco4)cn23)cc1,i,i,nt,nt,i,i
CCOC(=O)c1c(C)oc2c1c1c(c3ccccc32)OCN(Cc2ccccn2)C1,i,i,i,i,i,54
CS(=O)(=O)c1ccc2nc(NC(=O)Nc3ccc(Cl)c(Cl)c3)sc2c1,i,i,i,31,i,i
Cc1ccccc1NC(=O)CSc1ccc(-c2ccccn2)nn1,i,i,i,i,i,i
COc1ccccc1Nc1nc(-c2ccc3c(c2)NC(=O)CO3)cs1,i,i,i,32,i,i
CCOc1cc(/C=C2/C(=O)ON=C2C)ccc1OCc1ccc(F)cc1,i,i,i,i,i,i
NC(=O)c1c(NC(=O)Cn2nc(C(=O)O)c3ccccc3c2=O)sc2c1CCC2,i,i,i,i,i,54
COC(=O)[C@@]12C[C@@H](CC(=O)NCc3ccc(C)o3)C(=O)N(CCc3ccc(OC)c(OC)c3)C1=CCC(C)(C)C2,nt,nt,nt,nt,i,nt
CN(CC(=O)Nc1c(Cl)cccc1Cl)C(=O)CCC(=O)c1ccccc1,i,i,i,i,i,i
C=CCn1c(=NC(=O)c2cc(Cl)sc2Cl)sc2cc(S(N)(=O)=O)ccc21,i,i,i,i,i,i
Cc1ccc(C(O)c2ncc(-c3cccc4ccccc34)[nH]2)cc1F (configuration not stated),i,i,nt,nt,i,i
CCCOC(=O)c1ccc(Oc2cn[nH]c2-c2ccc(OC)cc2O)cc1,i,i,i,17,i,i
COc1ccc(C(=O)N/N=C/c2ccccc2OC(=O)c2ccccc2)cc1,i,i,i,i,i,i
CC1(C(=O)NS(=O)(=O)c2ccc(F)cc2F)CCN1C(=O)Cc1cccc2ccccc12 (configuration not stated),i,i,nt,nt,i,i
O=C(O)CCCCCn1c(SCC(=O)c2ccc(O)c(O)c2)nc2ccsc2c1=O,i,i,i,i,i,i
COc1cccc(CN2CCC(C(=O)N3CCN(Cc4ccc5c(c4)OCO5)CC3)CC2)c1,i,i,i,13,i,i
N#Cc1ccc(S(=O)(=O)N2CCc3[nH]c4ccc(F)cc4c3C2)cc1,i,i,i,11,i,i
CC(CNc1ccc(Cl)cc1)(CNc1ccc(Cl)cc1)[N+](=O)[O-],i,i,i,25,i,i
COc1ccc(C)cc1S(=O)(=O)N(CC(=O)Nc1cccc([N+](=O)[O-])c1)c1cc(C)cc(C)c1,i,i,i,i,i,i
COC(=O)c1[nH]c2ccc(F)cc2c1NC(=O)C1=COCCO1,i,i,i,17,i,i
CCN(CC)CCNC(=O)c1ccc(Cl)c(S(=O)(=O)Nc2ccc(Cl)cc2)c1,i,i,i,21!,i,i
CC1(C(=O)NS(=O)(=O)c2ccc(Cl)s2)CCN1C(=O)Cc1ccc(-c2ccccc2)cc1 (configuration not stated),i,i,nt,nt,i,i
COc1cccc(N/C=C/C(=O)c2ccc(Br)cc2)c1,i,i,i,i,i,i
Cc1ccc(-n2cc(-c3ccccc3)c3c(N4CCOCC4)ncnc32)cc1,i,i,i,i,i,57
O=C(NN=Cc1ccc(N2CCOCC2)s1)c1ccc([N+](=O)[O-])cc1,i,i,i,i,i,62.7
